CC50 and MIC data for 15 compounds are collected here from ChEMBL document CHEMBL1914372, “Synthesis and preliminary biological evaluation of novel N-(3-aryl-1,2,4-triazol-5-yl) cinnamamide derivatives as potential antimycobacterial agents: an operational Topliss Tree approach” (Bioorg Med Chem Lett, 2011).

The nature of data set [1]: Cytotoxicity against african green monkey Vero C1008 cells after 72 hrs by MTT assay. It counts as cell-based. To be noted: chlorocebus sabaeus. A digest of the protocol:
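Mammalian VERO C1008 cells were exposed to the compounds in microtitre plates, viability was read by MTT assay, and CC50 values were determined.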

The test system of data set [2] is Mycobacterium tuberculosis. Kind of data set: Antimycobacterial activity against Mycobacterium tuberculosis H37Rv after 7 days by resazurin based microdilution assay. It counts as functional. To be noted: 168 h. A digest of the protocol:
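M. tuberculosis H37Rv in resazurin microtitre assay (REMA) with two-fold serial dilutions of compound; isoniazid as reference drug. MIC taken as lowest concentration giving complete inhibition, read visually by colour change (blue stays blue without growth, turns pink with growth).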

In brackets after ≈: the same amount, converted by molar mass.

`O=C(/C=C/c1ccccc1)Nc1nnc(-c2ccccc2)[nH]1`: the CC50 at 72 h in data set [1] was 1570 µM. Besides, the lowest concentration to inhibit growth in data set [2] (MIC) was 86.2 µM (≈ 25 µg/mL).
On the same counts, the results for `O=C(/C=C/c1ccc(Cl)cc1)Nc1nnc(-c2ccccc2)[nH]1` are 1620 µM and 92.6 µM (≈ 30.1 µg/mL).
In the same order, the values of `COc1ccc(/C=C/C(=O)Nc2nnc(-c3ccccc3)[nH]2)cc1` are 1280 µM and 39.1 µM (≈ 12.5 µg/mL).
For `Cc1ccc(/C=C/C(=O)Nc2nnc(-c3ccccc3)[nH]2)cc1`, half-maximal cytotoxicity in data set [1] (CC50 at 72 h) was put at 1760 µM. The compound also gave an MIC in data set [2] of 82.2 µM (≈ 25 µg/mL).
In the same order, the values of `O=C(/C=C/c1ccc(O)cc1)Nc1nnc(-c2ccccc2)[nH]1` are 1850 µM and 40.8 µM (≈ 12.5 µg/mL).
On the same counts, the results for `Nc1ccc(/C=C/C(=O)Nc2nnc(-c3ccccc3)[nH]2)cc1` are 1910 µM and 20.5 µM (≈ 6.26 µg/mL).
On the same counts, the results for `O=C(/C=C/c1ccc2c(c1)COC2)Nc1nnc(-c2ccccc2)[nH]1` are 1820 µM and 18.8 µM (≈ 6.25 µg/mL).
In turn, `COc1ccc(/C=C/C(=O)Nc2nnc(-c3ccccc3)[nH]2)cc1OC` returned a CC50 at 72 h in data set [1] of 1210 µM. The same compound came in with an MIC in data set [2] of 4.6 µM (≈ 1.61 µg/mL).
In the same order, the values of `O=C(/C=C/c1cccc(Cl)c1)Nc1nnc(-c2ccccc2)[nH]1` are 1470 µM and 38.6 µM (≈ 12.5 µg/mL).
On the same counts, the results for `O=C(/C=C/c1cccc([N+](=O)[O-])c1)Nc1nnc(-c2ccccc2)[nH]1` are 1990 µM and 9.7 µM (≈ 3.25 µg/mL).
In the case of `O=C(/C=C/c1ccco1)Nc1nnc(-c2ccccc2)[nH]1`, in data set [1], it took 2180 µM to reach half-maximal cytotoxicity (CC50 at 72 h). In data set [2], this compound showed an MIC of 11.6 µM (≈ 3.25 µg/mL).
On the same counts, the results for `O=C(/C=C/c1ccc([N+](=O)[O-])s1)Nc1nnc(-c2ccccc2)[nH]1` are 1670 µM and 4.8 µM (≈ 1.64 µg/mL).
In the same order, the values of `C=C(C)COc1ccc(/C=C/C(=O)Nc2nnc(-c3ccccc3)[nH]2)cc1` are 1420 µM and 9 µM (≈ 3.24 µg/mL).
On to `O=C(/C=C/c1ccc(OC(F)(F)F)cc1)Nc1nnc(-c2ccccc2)[nH]1`, for which half-maximal cytotoxicity in data set [1] (CC50 at 72 h) was put at 1560 µM. In addition, the MIC in data set [2] is 8.6 µM (≈ 3.22 µg/mL).
In the same order, the values of `NNC(=O)c1ccncc1` [ISONIAZID] are 1460 µM and 1.8 µM (≈ 0.247 µg/mL).
